pIC50: −log10 of the molar value. Activity calls are given as the source filed them. No cut-off for these calls is given here.
Assays:
[1] = biological target: T1, Sphingosine 1-phosphate receptor 5 (Homo sapiens, UniProt Q9H228); test: Activity at S1P5 receptor by [35S]GTP-gammaS binding assay; assay type: functional; settings: filed as agonist
[2] = biological target: Sphingosine 1-phosphate receptor 2 (Homo sapiens, UniProt O95136); test: Displacement of [33P]S1P from S1P2 expressed in CHO cells; assay type: cell-based
Sphingosine 1-phosphate receptor 2, sequence (O95136 whole entry): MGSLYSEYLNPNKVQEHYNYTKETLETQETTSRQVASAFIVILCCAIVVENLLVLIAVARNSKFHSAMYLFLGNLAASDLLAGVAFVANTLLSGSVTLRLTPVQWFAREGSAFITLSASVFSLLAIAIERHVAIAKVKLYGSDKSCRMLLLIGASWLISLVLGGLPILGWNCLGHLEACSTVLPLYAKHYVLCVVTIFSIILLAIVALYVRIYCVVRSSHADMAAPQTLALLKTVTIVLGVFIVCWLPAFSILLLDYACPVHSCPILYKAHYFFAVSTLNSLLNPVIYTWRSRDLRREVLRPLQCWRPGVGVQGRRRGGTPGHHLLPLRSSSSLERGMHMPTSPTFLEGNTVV
Summary of the method: (§1)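 Competitive radioligand binding with [33P]S1P on membranes from CHO cells expressing each of the five S1P receptor subtypes (S1P1–5).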

[3] = biological target: T2, Sphingosine 1-phosphate receptor 1 (Homo sapiens, UniProt P21453); test: Activity at S1P1 receptor by [35S]GTP-gammaS binding assay; assay type: functional; settings: filed as agonist
T2 sequence (P21453 whole entry): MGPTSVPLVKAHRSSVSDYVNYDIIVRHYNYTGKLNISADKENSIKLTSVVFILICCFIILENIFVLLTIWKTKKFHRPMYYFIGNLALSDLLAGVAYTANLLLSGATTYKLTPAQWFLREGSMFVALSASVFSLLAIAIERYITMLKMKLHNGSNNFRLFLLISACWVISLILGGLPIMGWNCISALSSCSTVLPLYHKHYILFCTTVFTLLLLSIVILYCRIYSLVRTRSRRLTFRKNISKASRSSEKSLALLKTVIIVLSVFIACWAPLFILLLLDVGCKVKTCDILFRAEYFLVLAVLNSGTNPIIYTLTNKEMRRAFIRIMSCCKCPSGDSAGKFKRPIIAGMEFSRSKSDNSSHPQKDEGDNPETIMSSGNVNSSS

[4] = biological target: T3, Sphingosine 1-phosphate receptor 3 (Homo sapiens, UniProt Q99500); test: Activity at S1P3 receptor by [35S]GTP-gammaS binding assay; assay type: functional; settings: filed as agonist
T3 sequence (Q99500 whole entry): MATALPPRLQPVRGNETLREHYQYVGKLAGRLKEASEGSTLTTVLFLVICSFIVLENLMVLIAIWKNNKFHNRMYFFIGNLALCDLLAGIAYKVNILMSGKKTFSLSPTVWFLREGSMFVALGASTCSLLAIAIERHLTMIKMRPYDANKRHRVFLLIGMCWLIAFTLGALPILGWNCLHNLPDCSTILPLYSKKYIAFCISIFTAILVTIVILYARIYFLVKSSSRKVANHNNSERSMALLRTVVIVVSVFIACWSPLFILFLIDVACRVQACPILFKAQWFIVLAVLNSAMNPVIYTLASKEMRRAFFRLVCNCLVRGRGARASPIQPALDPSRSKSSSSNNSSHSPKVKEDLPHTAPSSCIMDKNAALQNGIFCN

[5] = biological target: T1, Sphingosine 1-phosphate receptor 5; test: Displacement of [33P]S1P from S1P5 expressed in CHO cells; assay type: cell-based; summary of the method: as §1
[6] = biological target: T3, Sphingosine 1-phosphate receptor 3; test: Displacement of [33P]S1P from S1P3 expressed in CHO cells; assay type: cell-based; summary of the method: as §1
[7] = biological target: T4, Sphingosine 1-phosphate receptor 4 (Homo sapiens, UniProt O95977); test: Displacement of [33P]S1P from S1P4 expressed in CHO cells; assay type: cell-based; summary of the method: as §1
T4 sequence (O95977 whole entry): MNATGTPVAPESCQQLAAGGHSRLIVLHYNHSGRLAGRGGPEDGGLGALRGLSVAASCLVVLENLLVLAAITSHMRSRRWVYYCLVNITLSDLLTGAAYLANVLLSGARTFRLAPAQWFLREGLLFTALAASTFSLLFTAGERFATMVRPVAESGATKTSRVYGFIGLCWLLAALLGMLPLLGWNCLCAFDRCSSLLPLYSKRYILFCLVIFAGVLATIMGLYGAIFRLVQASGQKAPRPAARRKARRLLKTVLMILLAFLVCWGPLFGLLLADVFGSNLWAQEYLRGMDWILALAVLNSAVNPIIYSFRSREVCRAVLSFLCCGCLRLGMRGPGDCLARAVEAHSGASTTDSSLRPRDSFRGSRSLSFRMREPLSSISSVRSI

[8] = biological target: T2, Sphingosine 1-phosphate receptor 1; test: Displacement of [33P]S1P from S1P1 expressed in CHO cells; assay type: cell-based; summary of the method: as §1
[9] = Bioavailability in Sprague-Dawley rat at 1 mg/kg, iv and 2 mg/kg, po; assay type: ADME, organism-based; settings: in vivo
[10] = Plasma clearance in Sprague-Dawley rat at 1 mg/kg, iv or 2 mg/kg, po; assay type: ADME, organism-based
[11] = Half life in Sprague-Dawley rat at 1 mg/kg, iv or 2 mg/kg, po; assay type: ADME, organism-based; settings: in vivo
[12] = system: Mus musculus; test: Lowering of peripheral blood lymphocytes in mouse at 10 mg/kg; assay type: functional, organism-based; set-up: dose 10 mg/kg
Summary of the method: (§2)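 Mice were dosed orally, and circulating peripheral blood lymphocytes were counted 3 h after administration.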

[13] = Volume of distribution in Sprague-Dawley rat at 1 mg/kg, iv or 2 mg/kg, po; assay type: ADME, organism-based; settings: in vivo, read-out: Vdss
[14] = species: Mus musculus; test: Lowering of peripheral blood lymphocytes in mouse; assay type: functional; summary of the method: as §2

T1 sequence (Q9H228 whole entry): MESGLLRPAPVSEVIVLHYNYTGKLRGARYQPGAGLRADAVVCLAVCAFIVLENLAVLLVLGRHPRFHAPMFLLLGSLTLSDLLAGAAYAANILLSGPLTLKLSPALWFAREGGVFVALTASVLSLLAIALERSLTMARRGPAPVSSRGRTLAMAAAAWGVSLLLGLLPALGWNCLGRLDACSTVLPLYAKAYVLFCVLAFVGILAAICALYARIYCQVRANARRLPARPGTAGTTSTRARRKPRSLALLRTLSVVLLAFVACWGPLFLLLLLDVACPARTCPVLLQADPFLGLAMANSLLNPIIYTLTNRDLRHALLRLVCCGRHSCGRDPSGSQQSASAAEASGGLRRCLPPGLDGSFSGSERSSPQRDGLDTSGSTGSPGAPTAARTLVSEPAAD

| Structure (SMILES) | Activity [1] | pIC50 [2] | Activity [3] | Activity [4] | pIC50 [5] | pIC50 [6] | pIC50 [7] | pIC50 [8] | pIC50 ([2]; cho) | bioavailability [9] | clearance [10] | half-life [11] | Activity [12] | Vd [13] | ED50 [14] |
| --- | --- | --- | --- | --- | --- | --- | --- | --- | --- | --- | --- | --- | --- | --- | --- |
| CC(C)Cc1ccc(-c2nc(-c3ccc([C@H]4CC[C@@H](C(=O)O)N4)cc3)no2)cc1 (racemic) | Agonist | < 5.00 | Agonist | Agonist | 5.89 | < 5.00 | 6.00 | 7.12 | – | – | – | – | – | – | – |
| O=C(O)C[C@@H]1CC[C@H](c2ccc(-c3noc(-c4ccc([C@@H]5CCC(F)(F)C5)cc4)n3)cc2)N1 (racemic) [listing 1 of 2 here] | – | – | – | – | 7.89 | 5.60 | 6.24 | 8.92 | < 5.00 | – | – | – | – | – | – |
| O=C(O)C[C@@H]1CC[C@H](c2ccc(-c3noc(-c4ccc([C@H]5CCC(F)(F)C5)cc4)n3)cc2)N1 (racemic) | Agonist | < 5.00 | Agonist | Agonist | 7.80 | 5.66 | 6.14 | 9.10 | – | – | – | – | – | – | – |
| CC(C)Cc1ccc(-c2nc(-c3ccc([C@H]4CC[C@@H](CC(=O)O)N4)cc3)no2)cc1 (racemic) | Agonist | < 5.00 | Agonist | Agonist | 6.70 | < 5.00 | 6.00 | 8.48 | – | 48% | 0.396 L/h/kg | 4.1 h | Active | 2.9 L/kg | – |
| CC(C)Cc1ccc(-c2nc(-c3ccc([C@@H]4CC[C@@H](CCC(=O)O)N4)cc3)no2)cc1 (racemic) | Agonist | < 5.00 | Agonist | Agonist | 7.10 | 5.17 | 6.20 | 8.24 | – | – | – | – | – | – | – |
| O=C(O)C[C@@H]1CC[C@H](c2ccc(-c3noc(-c4ccc(C5CCCCC5)cc4)n3)cc2)N1 (racemic) | Agonist | < 5.00 | Agonist | Agonist | 7.70 | 5.77 | 6.46 | 9.15 | – | – | – | – | – | – | – |
| O=C(O)C[C@@H]1CC[C@H](c2ccc(-c3noc(-c4ccc(C5CCCC5)cc4F)n3)cc2)N1 (racemic) | Agonist | < 5.00 | Agonist | Agonist | 7.22 | < 5.00 | 5.85 | 8.57 | – | – | – | – | – | – | – |
| CC(C)Cc1ccc(-c2nc(-c3ccc([C@@H]4CC[C@@H](CC(=O)O)N4)cc3)no2)cc1 (racemic) | Agonist | < 5.00 | Agonist | Agonist | 7.00 | < 5.00 | 6.15 | 8.10 | – | 40% | 0.504 L/h/kg | 3.5 h | Active | 3 L/kg | – |
| CC(C)Cc1ccc(-c2nc(-c3ccc([C@H]4CC[C@@H](CCC(=O)O)N4)cc3)no2)cc1 (racemic) | Agonist | < 5.00 | Agonist | Agonist | 7.52 | < 5.00 | 6.27 | 8.35 | – | – | – | – | – | – | – |
| O=C(O)C[C@@H]1CC[C@H](c2ccc(-c3noc(-c4ccc(C5CCCC5)c(F)c4)n3)cc2)N1 (racemic) | Agonist | < 5.00 | Agonist | Agonist | 7.52 | 5.12 | 5.68 | 8.70 | – | – | – | – | – | – | – |
| CC(C)Cc1ccc(-c2nc(-c3ccc([C@@H]4CC[C@@H](C(=O)O)N4)cc3)no2)cc1 (racemic) | Agonist | < 5.00 | Agonist | Agonist | 6.74 | 5.00 | 6.52 | 7.77 | – | – | – | – | – | – | – |
| O=C(O)C[C@@H]1CC[C@H](c2ccc(-c3noc(-c4ccc([C@@H]5CCC(F)(F)C5)cc4)n3)cc2)N1 (racemic) [listing 2 of 2 here] | Agonist | – | Agonist | Agonist | – | – | – | – | – | – | – | – | – | – | – |
| O=C(O)C[C@@H]1CC[C@H](c2ccc(-c3noc(-c4ccc([C@@H]5CCC(F)(F)C5)cc4)n3)cc2)N1 (stereo in doubt; form 1) [listing 1 of 2 here] | – | – | – | – | 7.72 | 5.11 | 5.82 | 8.54 | < 5.00 | – | – | – | – | – | – |
| O=C(O)C[C@@H]1CC[C@H](c2ccc(-c3noc(-c4ccc([C@@H]5CCC(F)(F)C5)cc4)n3)cc2)N1 (stereo in doubt; form 1) [listing 2 of 2 here] | Agonist | – | Agonist | Agonist | – | – | – | – | – | – | – | – | – | – | – |
| O=C(O)C[C@@H]1CC[C@H](c2ccc(-c3noc(-c4ccc([C@@H]5CCC(F)(F)C5)cc4)n3)cc2)N1 (stereo in doubt; form 2) [listing 1 of 2 here] | – | < 5.00 | – | – | 7.82 | 5.42 | 6.14 | 9.19 | – | 48% | 0.582 L/h/kg | 2.2 h | – | 2.3 L/kg | 0.3 mg/kg |
| O=C(O)C[C@@H]1CC[C@H](c2ccc(-c3noc(-c4ccc([C@@H]5CCC(F)(F)C5)cc4)n3)cc2)N1 (stereo in doubt; form 2) [listing 2 of 2 here] | Agonist | – | Agonist | Agonist | – | – | – | – | – | – | – | – | – | – | – |

From ChEMBL document CHEMBL1147803, “2,5-Disubstituted pyrrolidine carboxylates as potent, orally active sphingosine-1-phosphate (S1P) receptor agonists” (Bioorg Med Chem Lett, 2006)
